In general, IC50 refers to the point on the concentration scale where inhibition reaches its midpoint. Read a high IC50 as weaker potency.

Series [1] has as its system Human alphaherpesvirus 1. As to the kind of experiment: Antiviral activity against HSV1 KOS infected in HFF cells incubated for 3 days by plaque reduction assay. It is filed as functional, organism-based. The conditions noted are these: hff. The method, boiled down: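 HFF monolayer plaque reduction, about 100 plaques per well. Drug overlay (100 µM down to 0.03 µM), about 3 days incubation, crystal violet staining, macroscopic plaques counted. IC50 from regression of % plaque reduction relative to no-drug wells. Duplicate; acyclovir run as positive control.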
For orientation: Plaque reduction counts the foci of infection that form in a cell layer.

The test system of series [2] is Vaccinia virus. As to the kind of experiment: Antiviral activity against Vaccinia virus Copenhagen infected in HFF cells incubated for 3 days by plaque reduction assay. It is filed as functional, organism-based, Orthopoxvirus vaccinia. Particulars: hff.
The test system of series [3] is Human betaherpesvirus 5. Kind of series: Antiviral activity against HCMV Towne infected in HFF cells incubated for 10 days by plaque reduction assay. It is filed as functional, organism-based. The conditions noted are these: hff. The procedure, abridged: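 Towne strain (plaque-purified P0) on HFF cells, about 100 plaques per well. Drug overlay (100 µM down to 0.03 µM), about 10 days incubation, crystal violet staining, microscopic plaques counted. IC50 from regression of % plaque reduction versus no-drug wells. Duplicate; ganciclovir as positive control.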

In series [4] the test system is Plasma. Kind of series: Drug level in CFW Swiss-Webster mouse plasma dosed at 10 mg equivalent of (S)-9-[3-hydroxy-2-(phosphonomethoxy)propyl]adenine/kg, po by LC-MS analysis. Particulars: in vivo. It is filed as ADME, organism-based. The method, boiled down: (§1)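 CFW Swiss-Webster mice, 4 weeks old, 25 g, fasted 18 h with water. Prodrug given by gavage in water at 10 mg eq (of HPMPA)/kg. Plasma by cardiac puncture at 1, 2, 3, 4 and 8 h, 5 mice per time point, one sample per mouse. Solid-phase extraction, then LC-MS (ESI positive) against internal-standard calibration curves.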

The subject of series [5] is HFF. Kind of series: Cytotoxicity against HFF cells after 48 hrs by visual cytotoxicity observation assay. The conditions noted are these: hff. It counts as cell-based, Homo sapiens.
The subject of series [6] is Plasma. As to the kind of experiment: Drug level in CFW Swiss-Webster mouse plasma assessed as (S)-cHPMPA levels dosed at 10 mg equivalent of (S)-9-[3-hydroxy-2-(phosphonomethoxy)propyl]adenine/kg, po by LC-MS analysis. The conditions noted are these: in vivo. It counts as ADME, organism-based. The method, boiled down:
as §1

Series [7] can be described thus: Antiviral activity against Cowpox virus Brighton infected in HFF cells incubated for 3 days by plaque reduction assay. It counts as functional, cell-based, Cowpox virus (Brighton Red). The conditions noted are these: hff.

Take `CC(C)CNC(=O)[C@@H](N)Cc1ccc(OP2(=O)CO[C@@H](Cn3cnc4c(N)ncnc43)CO2)cc1.Cl` (mixture of isomers; form 2): the IC50 is 35000 nM in series [1]; 1500 nM in series [2]; 1300 nM in series [3]; 100000 nM in series [5]; 2000 nM in series [7]. The Drug uptake in series [4] is 20%; in series [6], 80%.
